Test results: ChEMBL document CHEMBL1165949, “Dammaranes from Gynostemma pentaphyllum and synthesis of their derivatives as inhibitors of protein tyrosine phosphatase 1B” (Bioorg Med Chem, 2010)

Experiments:
[1] = molecular target: T1, Tyrosine-protein phosphatase non-receptor type 2 (Homo sapiens, UniProt P17706); test: Inhibition of TCPTP by pNPP hydrolase assay
T1 sequence (P17706 whole entry): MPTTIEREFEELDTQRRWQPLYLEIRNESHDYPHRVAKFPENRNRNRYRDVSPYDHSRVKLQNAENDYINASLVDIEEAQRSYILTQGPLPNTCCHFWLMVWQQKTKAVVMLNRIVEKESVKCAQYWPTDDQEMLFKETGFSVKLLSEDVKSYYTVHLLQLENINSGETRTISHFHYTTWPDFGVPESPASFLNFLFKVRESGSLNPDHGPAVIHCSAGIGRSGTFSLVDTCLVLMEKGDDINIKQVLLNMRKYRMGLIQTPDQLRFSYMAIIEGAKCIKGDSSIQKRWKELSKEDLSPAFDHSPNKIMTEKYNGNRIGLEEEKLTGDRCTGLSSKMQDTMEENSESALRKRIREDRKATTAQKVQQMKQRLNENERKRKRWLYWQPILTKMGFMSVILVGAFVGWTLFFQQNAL
How it was run: (§1)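 Enzyme activity (PTP1B or TCPTP) was measured by hydrolysis of p-nitrophenyl phosphate (pNPP), with {4-[4-(4-oxalylphenoxymethyl)-benzyloxy]-phenyl}-oxo-acetic acid as the reference inhibitor. IC50 was derived by regression analysis and reported as mean ± SD of three replications.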

[2] = Selectivity ratio of IC50 for TCPTP to IC50 for PTP1B
[3] = molecular target: T2, Tyrosine-protein phosphatase non-receptor type 1 (Homo sapiens, UniProt P18031); test: Inhibition of PTP1B by pNPP hydrolase assay; how it was run: as §1
T2 sequence (P18031 whole entry): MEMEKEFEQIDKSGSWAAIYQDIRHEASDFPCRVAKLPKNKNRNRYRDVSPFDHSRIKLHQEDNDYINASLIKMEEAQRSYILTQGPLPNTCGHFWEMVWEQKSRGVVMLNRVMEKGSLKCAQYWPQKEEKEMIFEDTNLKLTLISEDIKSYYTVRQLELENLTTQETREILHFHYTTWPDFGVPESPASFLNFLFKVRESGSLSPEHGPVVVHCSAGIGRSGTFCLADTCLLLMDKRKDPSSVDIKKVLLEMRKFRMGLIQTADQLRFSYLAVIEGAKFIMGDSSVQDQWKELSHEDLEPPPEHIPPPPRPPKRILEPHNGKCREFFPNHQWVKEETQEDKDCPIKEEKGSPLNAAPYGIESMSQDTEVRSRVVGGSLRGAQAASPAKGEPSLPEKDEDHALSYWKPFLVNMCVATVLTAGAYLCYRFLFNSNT

[4] = molecular target: T2, Tyrosine-protein phosphatase non-receptor type 1; test: Inhibition of PTP1B; how it was run: as §1
[5] = molecular target: T3, Tyrosine-protein phosphatase non-receptor type 1 (Homo sapiens) (UniProt P18031); test: Inhibition of PTP1B at 20 uM by pNPP hydrolase assay
T3 sequence (whole entry): T2 sequence (P18031 whole entry)

## CC(C)=C[C@@H]1C[C@](O)([C@H]2CC[C@@H]3[C@@H]2CC[C@H]2[C@@]3(C)CC[C@H]3C(C)(C)[C@@H](OC(=O)c4cccc(C(=O)O)c4)CC[C@]23C)C(=O)O1
[1]
  IC50: 1.62 µM
[2]
  Ratio IC50: 4.9
[3]
  IC50: 0.33 µM

## CCC(=O)[C@H]1CC[C@]2(C)[C@H]3CC[C@H]4[C@@H](CC[C@@H]4[C@@]4(O)C[C@@H](C=C(C)C)OC4=O)[C@]3(C)CC[C@H]2C1(C)C
[1]
  IC50: 14.7 µM
[3]
  IC50: 4.6 µM

## COc1ccccc1C(=O)O[C@H]1CC[C@]2(C)[C@H]3CC[C@H]4[C@@H](CC[C@@H]4[C@@]4(O)C[C@@H](C=C(C)C)OC4=O)[C@]3(C)CC[C@H]2C1(C)C
[1]
  IC50: 4.05 µM
[3]
  IC50: 1.9 µM

## CCCCC(=O)[C@H]1CC[C@]2(C)[C@H]3CC[C@H]4[C@@H](CC[C@@H]4[C@@]4(O)C[C@@H](C=C(C)C)OC4=O)[C@]3(C)CC[C@H]2C1(C)C
[1]
  IC50: 11.8 µM
[3]
  IC50: 4.14 µM

## CC(C)=C[C@@H]1C[C@](O)([C@H]2CC[C@@H]3[C@@H]2CC[C@H]2[C@@]3(C)CC[C@H]3C(C)(C)[C@@H](OC(=O)c4ccc([N+](=O)[O-])cc4)CC[C@]23C)C(=O)O1
[1]
  IC50: 5.1 µM
[3]
  IC50: 1.42 µM

## CC(C)=C[C@H]1C[C@@](O)([C@H]2CC[C@@H]3[C@@H]2CC[C@H]2[C@@]3(C)CC[C@H]3C(C)(C)[C@@H](O)CC[C@]23C)C(=O)O1
[3]
  IC50: 9.6 µM
[4]
  IC50: 5.3 µM

## CC(C)=C[C@@H]1C[C@](O)([C@H]2CC[C@@H]3[C@@H]2CC[C@H]2[C@@]3(C)CC[C@H]3C(C)(C)[C@@H](OC(=O)c4ccc(C(=O)O)cc4)CC[C@]23C)C(=O)O1
[1]
  IC50: 0.97 µM
[3]
  IC50: 0.27 µM

## CC(=O)O[C@H]1CC[C@]2(C)[C@H]3CC[C@H]4[C@@H](CC[C@@H]4[C@@]4(O)C[C@@H](C=C(C)C)OC4=O)[C@]3(C)CC[C@H]2C1(C)C
[3]
  IC50: 12.7 µM

## COc1ccc(C(=O)O[C@H]2CC[C@]3(C)[C@H]4CC[C@H]5[C@@H](CC[C@@H]5[C@@]5(O)C[C@@H](C=C(C)C)OC5=O)[C@]4(C)CC[C@H]3C2(C)C)cc1
[1]
  IC50: 3.9 µM
[3]
  IC50: 2.61 µM

## CC(C)=C[C@@H]1C[C@](O)([C@H]2CC[C@@H]3[C@@H]2CC[C@H]2[C@@]3(C)CC[C@H]3C(C)(C)[C@@H](O)CC[C@]23C)C(=O)O1
[3]
  IC50: 11.3 µM
[4]
  IC50: 15.7 µM

## CC(C)=C[C@@H]1C[C@](O)([C@H]2CC[C@@H]3[C@@H]2CC[C@H]2[C@@]3(C)CC[C@H]3C(C)(C)[C@@H](OC(=O)c4ccccc4[N+](=O)[O-])CC[C@]23C)C(=O)O1
[1]
  IC50: 3.38 µM
[3]
  IC50: 1.96 µM

## CC(C)=C[C@@H]1C[C@](O)([C@H]2CC[C@@H]3[C@@H]2CC[C@H]2[C@@]3(C)CC[C@H]3C(C)(C)C(=O)CC[C@]23C)C(=O)O1
[1]
  IC50: 34.1 µM
[3]
  IC50: 13.1 µM

## CC(C)=C[C@@H]1C[C@](O)([C@H]2CC[C@@H]3[C@@H]2CC[C@H]2[C@@]3(C)CC[C@H]3C(C)(C)[C@@H](OC(=O)c4ccc([N+](=O)[O-])cc4[N+](=O)[O-])CC[C@]23C)C(=O)O1
[1]
  IC50: 2.87 µM
[3]
  IC50: 1.62 µM

## CC(C)=C[C@@H]1C[C@](O)([C@H]2CC[C@@H]3[C@@H]2CC[C@H]2[C@@]3(C)CC[C@H]3C(C)(C)C(NCc4cc(F)cc(F)c4)CC[C@]23C)C(=O)O1 (some centres undefined)
[3]
  IC50: 11.6 µM

## COc1ccc(CNC2CC[C@]3(C)[C@H]4CC[C@H]5[C@@H](CC[C@@H]5[C@@]5(O)C[C@@H](C=C(C)C)OC5=O)[C@]4(C)CC[C@H]3C2(C)C)cc1 (some centres undefined)
[5]
  inhibition: 24%

## CC(C)=C[C@@H]1C[C@](O)([C@H]2CC[C@@H]3[C@@H]2CC[C@H]2[C@@]3(C)CC[C@H]3C(C)(C)C(NCc4ccc([N+](=O)[O-])cc4)CC[C@]23C)C(=O)O1 (some centres undefined)
[3]
  IC50: 6.58 µM

## CC(C)=C[C@@H]1C[C@](O)([C@H]2CC[C@@H]3[C@@H]2CC[C@H]2[C@@]3(C)CC[C@H]3C(C)(C)[C@@H](OC(=O)c4cccc([N+](=O)[O-])c4)CC[C@]23C)C(=O)O1
[1]
  IC50: 2.26 µM
[3]
  IC50: 1.7 µM

## CC(C)=C[C@@H]1C[C@](O)([C@H]2CC[C@@H]3[C@@H]2CC[C@H]2[C@@]3(C)CC[C@H]3C(C)(C)[C@@H](OC(=O)c4ccc(C(=O)O)c([N+](=O)[O-])c4)CC[C@]23C)C(=O)O1
[1]
  IC50: 1.22 µM
[3]
  IC50: 0.5 µM

## CC(C)=C[C@@H]1C[C@](O)([C@H]2CC[C@@H]3[C@@H]2CC[C@H]2[C@@]3(C)CC[C@H]3C(C)(C)[C@@H](C(=O)c4ccccc4)CC[C@]23C)C(=O)O1
[1]
  IC50: 4.15 µM
[3]
  IC50: 2.75 µM

## COc1cccc(C(=O)O[C@H]2CC[C@]3(C)[C@H]4CC[C@H]5[C@@H](CC[C@@H]5[C@@]5(O)C[C@@H](C=C(C)C)OC5=O)[C@]4(C)CC[C@H]3C2(C)C)c1
[1]
  IC50: 12 µM
[3]
  IC50: 2.08 µM

## CC(C)=C[C@@H]1C[C@](O)([C@H]2CC[C@@H]3[C@@H]2CC[C@H]2[C@@]3(C)CC[C@H]3C(C)(C)[C@@H](OC(=O)c4ccccn4)CC[C@]23C)C(=O)O1
[1]
  IC50: 5.14 µM
[3]
  IC50: 2.36 µM
